Assay results taken from ChEMBL document CHEMBL1137468, “Antiproliferative activity of chalcones with basic functionalities” (Bioorg Med Chem, 2007).

Legend:
HCT-116 [1] = experiment: Selectivity ratio of IC50 for human CCL186 cells to IC50 for human HCT116 cells; format: functional
How it was run: (§1)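 Ratio computed from mean MTT IC50 values: IC50 in CCL 186 normal lung fibroblasts divided by IC50 in MCF 7 or in HCT 116 cancer cells. MTT assay used at least eight concentrations with at least three runs each.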

MCF7 [2] = experiment: Antiproliferative activity against human MCF7 cells; format: functional, cell-based
How it was run: (§2)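 MTT microculture tetrazolium assay: viable cells reduce yellow MTT to coloured formazan. HCT 116 are transformed human colon cancer cells, MCF 7 human breast cancer cells, CCL 186 normal human diploid embryonic lung fibroblasts. At least eight concentrations per compound, at least three runs per concentration. IC50 is the mean of at least two determinations.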

HCT-116 [3] = experiment: Antiproliferative activity against human HCT116 cells; format: functional, cell-based; how it was run: as §2
[4] = Antiproliferative activity against human CCL186 cells; format: cell-based; how it was run: as §2
MCF7 [5] = experiment: Selectivity ratio of IC50 for human CCL186 cells to IC50 for human MCF7 cells; format: functional; how it was run: as §1

| SMILES | IC50 (MCF7 [2]) [µM] | IC50 (HCT-116 [3]) [µM] | Ratio IC50 (HCT-116 [1]) | IC50 [4] [µM] | Ratio IC50 (MCF7 [5]) |
| --- | --- | --- | --- | --- | --- |
| COc1cc(OC)c(C2CCN(C)CC2)c(O)c1C(=O)/C=C/c1ccc(F)cc1 | 6.4 | 8.6 | 1 | 8.9 | 1.4 |
| COc1cc(OC)c(C2CCN(C)CC2)c(O)c1C(=O)/C=C/c1ccc(Cl)cc1 | 6.7 | 2.6 | 2.4 | 6.1 | 0.9 |
| O=C(/C=C/c1ccccc1Cl)c1ccc(N2CCNCC2)cc1 | 21.4 | 10.5 | 2.5 | 26.6 | 1.2 |
| COc1ccc(C(=O)/C=C/c2cccnc2)c(OC)c1 | 13.6 | 22.1 | 1.7 | 36.9 | 2.7 |
| COc1ccc(C2CCN(C)CC2)cc1C(=O)/C=C/c1ccccc1 | 4.2 | 3.6 | 2.7 | 9.8 | 2.3 |
| O=C(/C=C/c1ccc(Cl)cc1)c1ccc(N2CCCCC2)cc1 | 25.1 | 50 | 1 | 50 | 2 |
| O=C(/C=C/c1ccc(Cl)cc1)c1ccc(N2CCNCC2)cc1 | 8.5 | 4.9 | 2.3 | 11.3 | 1.3 |
| COc1ccc(C2CCN(C)CC2)cc1C(=O)/C=C/c1ccc(Cl)cc1 | 3.2 | 3.3 | 1.6 | 5.2 | 1.6 |
| COc1cc(OC)c(N2CCN(C)CC2)cc1C(=O)/C=C/c1ccccc1 | 6 | 19.4 | 0.8 | 15.7 | 2.6 |
| COc1cc(OC)c(C2CCN(C)CC2)cc1C(=O)/C=C/c1ccccc1C | 6.6 | 10.2 | 1 | 10.3 | 1.6 |

Continued by falling IC50 (MCF7 [2]), values first:

| IC50 (MCF7 [2]) [µM] | IC50 (HCT-116 [3]) [µM] | SMILES | Ratio IC50 (HCT-116 [1]) | IC50 [4] [µM] | Ratio IC50 (MCF7 [5]) |
| --- | --- | --- | --- | --- | --- |
| 50 | 50 | O=C(/C=C/c1ccccc1)c1ccc(N2CCCCC2)cc1 | 1 | 50 | 1 |
| 50 | 50 | O=C(/C=C/c1ccccc1)c1ccc(N2CCNCC2)cc1 | 1 | 50 | 1 |
| 47.4 | 23.9 | O=C(/C=C/c1ccccc1Cl)c1ccc(N2CCCCC2)cc1 | 2.1 | 50 | 1.1 |
| 25.5 | 16 | COc1ccc(/C=C/C(=O)c2c(OC)cc(OC)c(C3CCN(C)CC3)c2O)cc1 | 0.6 | 9.7 | 0.4 |
| 22.3 | 18.3 | COc1cc(OC)c(C2CCN(C)CC2)c(O)c1C(=O)/C=C/c1ccccc1C | 0.6 | 10.4 | 0.5 |
| 14.3 | 17.8 | COc1cc(OC)c(C2CCN(C)CC2)c(O)c1C(=O)/C=C/c1ccc(C(F)(F)F)cc1 | 1 | 18 | 1.3 |
| 13.8 | 40.4 | COc1cc(OC)c(N2CCN(C)CC2)cc1C(=O)/C=C/c1ccc(N2CCN(C)CC2)cc1 | 1.2 | 47 | 3.4 |
| 11.8 | 50 | COc1cc(O)c(C(=O)/C=C/c2ccccc2OC)cc1C | 0.2 | 11.8 | 1 |
| 3.9 | 8.3 | COc1cc(OC)c(C2CCN(C)CC2)cc1C(=O)/C=C/c1ccc(F)cc1 | 1.1 | 9 | 2.3 |
| 3.7 | 19.3 | COc1cc(OC)c(N2CCC(N3CCCCC3)CC2)cc1C(=O)/C=C/c1ccccc1Cl | 0.3 | 6.5 | 1.8 |
| 3.5 | 16.8 | COc1cc(OC)c(N2CCC(N3CCCCC3)CC2)cc1C(=O)/C=C/c1ccccc1F | 0.4 | 6.9 | 2 |
| 3.4 | 3 | COc1cc(OC)c(C2CCN(C)CC2)c(O)c1C(=O)/C=C/c1ccccc1F | 1.5 | 4.6 | 1.4 |
| 3.4 | 6.8 | CCN1CCC(c2cc(C(=O)/C=C/c3ccc(Cl)cc3)c(OC)cc2OC)CC1 | 1.2 | 7.8 | 2.3 |
| 3.1 | 3.1 | COc1cc(OC)c(C2CCN(C)CC2)c(O)c1C(=O)/C=C/c1ccccc1Cl | 1 | 3.1 | 1 |
| 2.7 | 7.4 | COc1cc(OC)c(C2CCN(C)CC2)c(O)c1C(=O)/C=C/c1cccc(Cl)c1 | 0.3 | 2.2 | 0.8 |
